# Results taken from ChEMBL document CHEMBL4513216, “Probing the Open Global Health Chemical Diversity Library for Multistage-Active Starting Points for Next-Generation Antimalarials” (ACS Infect Dis, 2020).
# Experiment: Toxicity liver stage against HepG2, at 10uM
# Assay type: cell-based
# Parameters: test concentration 10 uM, cell line HepG2-A16-CD81EGFP
# Details: human, HepG2-A16-CD81EGFP cells; read-out: INHIBITION
# Outline: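 Uninfected HepG2-A16-CD81EGFP cells, 3 × 10^3 per well, 1536-well, plated on prespotted compound at 10 μM final, parasite-free screening media added to match infected plates; puromycin 10 μM positive, DMSO 0.5% negative; run in parallel with 48 h PbLuc assay at 37 °C, 5% CO2; viability by CellTiter-Glo luminescence, normalized to controls.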
row,Structure (SMILES),cytotoxicity at 10 µM [%]
1,O=C(Cc1cnc(-c2c(Cl)cccc2Cl)s1)N1CCC2(CC1)OCCO2,-0.367
2,Cc1nc(NC(=O)CCN2C(=O)c3ccccc3NC2C(C)C)sc1C (configuration not stated),0.308
3,Cc1ccc(C(=O)NC2CC2)c(-n2cnnn2)c1C,-2.27
4,O=C(CCc1nnc2ccccn2c1=O)NCc1ccco1,-7.51
5,O=C(CC1CSc2nccc(=O)n21)NCc1ccco1 (configuration not stated),-7.2
6,CCCc1cc(=O)n(CC(=O)NCCOC)c(-n2nc(C)cc2C)n1,1.69
7,CCCC(=O)N1CCC(c2nn(C)c(=O)n2-c2ccccc2)CC1,5.91
8,CC(C)CN1C(=O)CO[C@@H]2CN(C(=O)N3CCOCC3)C[C@H]21,-1.68
9,Cc1cccc(CN2CCCC3(CCN(c4cccnc4)C3=O)C2)n1 (configuration not stated),-1.34
10,COCC(=O)N1CC[C@@H]2CN(Cc3ccccc3)S(=O)(=O)[C@@H]2CC1,-0.733
11,OCc1nnn2c1CN(Cc1cccnc1)CCC2,10.1
12,CCC1=N[C@@]2(CC[C@@H]3CN(CC(=O)N(C)C)C[C@@H]32)C(=O)N1CC(C)C,8.18
13,COc1ncccc1CN1C[C@@H]2COC[C@]2(CNC(=O)c2ccno2)C1,8.07
14,Cc1ccc(CSc2ncc(Br)c(C(=O)O)n2)cc1,-2.3
15,CC1(C)OCC(CNC(=O)c2cnn(-c3ccc(Cl)cc3)c2N)O1 (configuration not stated),2.31
16,CC(C)CNC(=O)CN(Cc1ccc(F)cc1)S(C)(=O)=O,10.2
17,COc1ccccc1C(=O)Nc1c(F)c(C(=O)N2CCCC2)nn1C,5.83
18,CCCN1CCN(C(=O)C(C)n2cc(Br)cn2)CC1 (configuration not stated),-18.8
19,CCn1ncc(S(=O)(=O)N[C@@H]2CCC[C@@H](n3ccnc3)[C@@H]2O)c1C,1.18
20,Cc1ncc(-c2ccccn2)c(CCNC(=O)CCC2CCCO2)n1 (configuration not stated),11.7
21,O=c1c2ccccc2nc2n1CCN(Cc1cccs1)CC2,2.39
22,OC1(CNc2cccc(F)c2)CCNCC1,5.38
23,CCN(Cc1ccc(CN(C)C)cc1)C(=O)c1ccncc1O,-7.19

row,Structure (SMILES),cytotoxicity at 10 µM [%]
1,CNC(=O)C(c1cccc(Cl)c1)C(C)C (configuration not stated),2.02
2,CC(=O)NCCNC(=O)c1sccc1Br,4.2
3,O=S(=O)(c1cncc(F)c1)N1CCSC2(CCCCC2)C1,9.48
4,N#Cc1ccc(CNCCc2cc(F)cc3c2OCOC3)cc1,6.58
5,O=C(NS(=O)(=O)c1cccnc1)C1CC(c2ccccc2)=NO1 (configuration not stated),-8.87
6,CCN(CC)S(=O)(=O)c1cc(NC(=O)CCc2cscn2)ccc1C,-0.25
7,CC(=O)N1CCCN(CCCSc2ccccc2Cl)CC1,0.269
8,CNS(=O)(=O)CC(=O)NCc1cc2c(s1)CCCCC2,2.42
9,CCc1noc(C(C)Sc2nnc(C3CC3)n2CC(N)=O)n1 (configuration not stated),-148
10,Cn1c(CN2CCC(N3CCNC3=O)CC2)cc(=O)n(C)c1=O,-2.03
11,O=c1n(CCNCc2cccc3ccccc23)nc2ccccn12,0.551
12,CCOc1nnc(CN2CCN(CCOC)C(CC)C2)s1 (configuration not stated),-5.73
13,Cc1cc(N2CCCC2c2cccnc2)nc(C)n1 (configuration not stated),-8.3
14,Cn1cccc(NC(=O)NCCOCc2ccccc2)c1=O,-37.8
15,CCC(=O)Nc1ccc(C(C)Nc2nc3c(cnn3C)c(=O)[nH]2)cc1 (configuration not stated),4.01
16,Cc1cc(CSCc2cc(C)on2)on1,6.42
17,COc1ccc(CNC2CCc3ncnn3C2)cc1OCCCC#N (configuration not stated),-5.45
18,COCC(=O)N[C@H](C(=O)NC(C)c1cccc(C)c1C)C(C)C (some centres not stated),5.38
19,CC(NC(=O)NCC(C)(C)C(N)=O)c1nc(-c2ccccc2)cs1 (configuration not stated),12.7
20,COCCn1cc(C(=O)N2CCCC2c2cc(C)on2)c2ccccc21 (configuration not stated),6.35
21,O=C(NC1CCN(c2cccc(C(F)(F)F)n2)CC1)C1CC1,-0.432
22,CCC(C)NC(=O)CN1CCOCC1 (configuration not stated),-5.74
23,N#CCCCn1nnc(C2(NC(=O)c3ccccc3)CCCC2)n1,13.6

row,Structure (SMILES),cytotoxicity at 10 µM [%]
1,CC(C)CS(=O)(=O)CC(=O)N1CCCC1c1noc(C2CC2)n1 (configuration not stated),13.4
2,Cc1ccc(C2COCCN2C(=O)c2ccc(C)s2)o1 (configuration not stated),-3.9
3,OCC(CO)Nc1cccc(C(F)(F)F)n1,0.409
4,COCc1noc(C2(c3cccc(Cl)c3)CCOCC2)n1,-2.93
5,Cc1ccc(-n2nnc(CC(=O)N3CCN(C4CC4)CC3)c2C)cc1,-8.06
6,COc1cc(NCc2c(C)noc2C)c(OC)cc1Cl,47
7,COCCCNC(=O)Nc1cc(-c2ccccc2C)nn1CCO,-0.267
8,CCOCC1CCN(C(=O)Nc2ccc3c(c2)CCCO3)C1 (configuration not stated),10.6
9,CC(C)(CNc1cc(F)ccc1F)S(C)(=O)=O,-2.94
10,Cn1cc(Br)cc1C(=O)NC1(C#N)CC1,21.8
11,CN(CC(=O)N(CCC#N)c1ccccc1)C1CCc2ccccc21 (configuration not stated),3.15
12,NCc1ccc(Oc2cccc(Cl)c2Cl)nc1,4.75
13,CN(C(=O)CN1CCc2nn(C)c(=O)cc2C1)c1nccs1,10.4
14,Cc1nc(C)c(CNCC2CCCn3ccnc32)s1 (configuration not stated),-14.6
15,COc1ccc(CC(=O)NC(CC(=O)O)c2ccc(F)cc2)cc1OC (configuration not stated),0.902
16,CCc1nc(CCNC(=O)Nc2cc(C(N)=O)sc2C)cs1,24.6
17,CN(CCCNc1cc(N2CCCC2CO)ncn1)S(C)(=O)=O (configuration not stated),-10.2
18,Cn1ccnc1CN1C[C@@H]2OCCN(c3ncccn3)[C@@H]2C1,-73
19,CN(Cc1ccncc1)C1CC2(CCN(Cc3ccccn3)CC2)C1,-90.4
20,CCOCC1CN(C(=O)N2CCCC2)Cc2cnn(CC)c21 (configuration not stated),-77.5
21,CC1=N[C@@]2(CC[C@@H]3CN(C(=O)NCc4ccccc4C)C[C@@H]32)C(=O)N1,-74.9
22,Cn1cc(CN2CCCC3(CCN3S(C)(=O)=O)C2)cn1 (configuration not stated),-68.4
23,CCO[C@@H]1CCN(C(=O)c2ccc[nH]2)[C@@H]1Cc1cnn(C)c1,1.44

row,Structure (SMILES),cytotoxicity at 10 µM [%]
1,Cc1ncc(-c2ccnc(N3CCCCC3)n2)c(=O)[nH]1,7.53
2,Cc1ccc(C(=O)O)cc1CNC(=O)CN1CC(C)(C)[C@@](C)(O)C1,-6.03
3,OC1(Cn2ccnc2)CCN(C[C@]2(O)CCCN3CCCC[C@@H]32)CC1,0.805
4,O=C1OCC(CO)N1Cc1cccc(Cl)c1F (configuration not stated),0.739
5,Cc1nc(C)c(Cc2nc(C3CC3)n[nH]2)c(=O)[nH]1,2.39
6,O=C(NC1CCCC1)N1C[C@H]2CN(c3ccncc3)C[C@@]2(C(=O)O)C1,11.3
7,c1cncc(-c2cccc(-c3ccn(CCN4CCCCC4)n3)c2)c1,2.54
8,CCCc1ccc(C(=O)N2CCc3c(nc(C)nc3N(C)C)C2)cc1,-1.34
9,NC(=O)CCn1cc(CNCCCc2csc(N)n2)c2ccccc21,3.1
10,COCCn1c(=O)n(Cc2ccccc2C)c2cc(C(=O)O)ccc21,-1.79
11,O=C(c1cccc(-n2cccn2)c1)N1CCOC(CCO)C1 (configuration not stated),0.0642
12,CCc1c(O)nc(SCC(=O)N(CC)CC)n(C(C)CC)c1=O (configuration not stated),-6.65
13,Cc1nccn1CCC(=O)N1CCCN(c2ccccc2)CC1,-6.08
14,CNS(=O)(=O)c1ccc(CN(C)Cc2nc3ccc(F)cc3[nH]2)cc1,17.2
15,Cc1c(C(=O)N[C@H]2CN(CCS(C)(=O)=O)C[C@@H]2C2CC2)cnn1C,7.02
16,OC1CN(Cc2cccc(N3CCOCC3)c2)Cc2ccccc21 (configuration not stated),-3.15
17,Cn1ccn2ncc(C(=O)NCc3cccnc3N3CCCC(O)C3)c12 (configuration not stated),-8.01
18,CN(Cc1cccc(C(=O)Nc2ccnn2C)c1)CC1(C)COC1,-5.84
19,O=C(CCN1CCCCO1)N1CC[C@H](O)[C@@H](O)C1,-1.77
20,COCCn1ccnc1CN1CCc2[nH]cnc2C1c1cccc(O)c1 (configuration not stated),-2
21,O[C@H]1[C@H](NCCc2ccccn2)c2ccccc2C12CCNCC2,13.7
22,CNS(=O)(=O)CCNC(=O)[C@@]12CNC[C@@H]1CN(C1CCCC1)C2,1.3
23,CN(CCCc1cnn(C)c1)C(=O)C1CCOC1 (configuration not stated),-13.4

row,Structure (SMILES),cytotoxicity at 10 µM [%]
1,CC(C(=O)Nc1ccc(N2CCCCC2)nc1)n1cncn1 (configuration not stated),-31.2
2,CCOc1ccc(C(=O)N2CCCC2Cn2cc(C)cn2)cn1 (configuration not stated),-20.2
3,Cc1cc(C)n(CC2CN(Cc3cnc(C)s3)CCO2)n1 (configuration not stated),-19.7
4,Cc1cccc(NC2CCN(C(=O)Nc3ccccn3)CC2)n1,-7.92
5,Cn1c(C2CC2)nc2c1CCN(CCOc1ccccc1C#N)C2,-29.8
6,CC(C)Cc1nc(CN2CCOC(Cn3cccn3)C2)no1 (configuration not stated),-28.9
7,CCc1nc(C2CCCN2Cc2nccn2CC(F)(F)F)no1 (configuration not stated),-17.2
8,CN(C)c1ncccc1CNC(=O)NCCN(C)C1CCCC1,-11.9
9,CCOCC(O)CN1CCN(C(=O)c2ccc(OC)cc2F)CC1 (configuration not stated),-11.9
10,NC(=O)c1cc(C2CCCN(CCc3ccccn3)C2)n[nH]1 (configuration not stated),-8.44
11,COc1ccc(OCCCN2CCOC(Cn3cccn3)C2)cc1 (configuration not stated),5.34
12,Cc1cc(CN(C)C(=O)NC2CCS(=O)(=O)C2)no1 (configuration not stated),-1.61
13,CS(=O)(=O)N1C[C@@H](Oc2ccccn2)[C@H]2OCCC[C@H]21,7.78
14,CCN1CCOCC12CCN(C(=O)Cc1ccccc1)CC2,-75.3
15,CCS(=O)(=O)NC[C@]12COC[C@H]1CN(Cc1sccc1C)C2,-75.2
16,CCOCC1CN(S(=O)(=O)N(C)C)Cc2cnn(CC)c21 (configuration not stated),2.26
17,Cc1ccc2nc(C3CCN(CC4CC4)CC3)nn2c1,0.806
18,O=C(NCc1ccccn1)[C@H]1COC[C@H]2CN(C3CCCC3)C[C@H]21,-73.6
19,O=C(NC[C@]12COC[C@H]1CN(Cc1cccnc1)C2)c1ccno1,4.35
20,c1csc(CN2Cc3nccn3CC(Cn3cncn3)C2)n1 (configuration not stated),-9.35
